# HSF1 inh: HSF1 inhibitors in luciferase reporter cells, primary screen, cell-based, NIH3T3, luminescence; AID 2098, 2009; 300,000 tested, 0.77% active; activity change, negative = inhibition, % at 7.5 µM (by protocol); NIH3T3-HGL HSE-luciferase, MG132-induced, luminescence 8 h; active compounds read low;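 active means more than half of replicate wells show activity change below -50%, luminescence cut by over half; inconclusive means some wells, but at most half, below -50%; inactive means no replicate well below -50%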;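 further: luciferase reports HSF-1 transcriptional activity via heat shock element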
# AI-2 QS modul: Vibrio harveyi AI-2 quorum sensing modulators, primary screen, JMH597 strain, luminescence/OD600 ratio; Vibrio harveyi JMH597 AI-2 luminescence/OD600 ratio, 9 h; active compounds read low; strain lacks LuxN and CqsS sensors; 0 = neutral-control median; activity change, % at 7.5 µM; 300,000 tested, 0.4% active; in the data active means activity change below about -75%, passing the limit was not always enough; inconclusive means no clear call, values can overlap the other calls;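 further: luminescence divided by OD600 gain over 9 h not by final OD600 alone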
# PHOSPHO1 inh: PubChem AID 1565; Phosphoethanolamine/phosphocholine phosphatase (Homo sapiens), Q8TCT1; recombinant PHOSPHO1, absorbance phosphatase assay; inhibition, % at 13.3 µM; 290,000 tested, 1.1% active; in the data active means inhibition above about 60%
# Target sequence (Q8TCT1 whole entry, looked up): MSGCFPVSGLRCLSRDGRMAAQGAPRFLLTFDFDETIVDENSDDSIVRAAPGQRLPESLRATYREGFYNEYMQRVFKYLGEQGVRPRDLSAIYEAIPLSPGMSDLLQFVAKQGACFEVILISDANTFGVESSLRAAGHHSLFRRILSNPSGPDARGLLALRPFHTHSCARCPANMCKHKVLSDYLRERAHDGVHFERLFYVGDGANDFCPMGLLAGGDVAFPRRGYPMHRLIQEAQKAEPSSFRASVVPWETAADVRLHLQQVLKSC
# HSF-1 act: HSF-1 activators, primary screen, NIH3T3-HGL cells, MG132 stress, luminescence, single point; NIH3T3-HGL HSF-1 luciferase reporter, 8 h; 100% = twice DMSO control signal; activation, % at 9 µM; 300,000 tested, 1.7% active; AID 504408, 2011;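 active means mean replicate activation of at least 50% with a set share of replicates each reaching 50%; inconclusive means only one of those two conditions met; inactive means mean below 50% and too few replicates reaching it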
# ALR inh: inhibitors of human ALR sulfhydryl oxidase, primary screen, biochemical, H2O2 detection, HRP-luminol luminescence, single point; inhibition, % (concentration not given with the values); purified ALR, DTT oxidation; 290,000 tested, 3.8% active;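 active means mean replicate inhibition above about 79%, with every replicate also reaching it, limit read from the data; inconclusive means only one of the two criteria met; inactive means mean below limit and not every replicate reaching it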
# Target sequence (P55789 whole entry, looked up): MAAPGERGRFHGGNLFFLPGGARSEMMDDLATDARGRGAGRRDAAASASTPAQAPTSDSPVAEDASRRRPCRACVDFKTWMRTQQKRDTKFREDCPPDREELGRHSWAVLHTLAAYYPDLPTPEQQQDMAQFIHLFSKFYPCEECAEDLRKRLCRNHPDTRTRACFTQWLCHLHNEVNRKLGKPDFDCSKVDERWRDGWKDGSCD
# HCV core dimer: inhibitors of HCV core protein dimerization, primary screen, biochemical, TR-FRET, high-throughput; TR-FRET GST/Flag-core106 dimerization, 1536-well; inhibition, % at 5 µM; 300,000 tested, 0.33% active; AID 1899, 2009;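 active means inhibition above the mean of all tested compounds plus 3 SD, set per screening campaign, cut at about 45% in these data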
#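 assay system = GST-tagged and Flag-tagged HCV core protein residues 1-106 | controls = unlabelled core106 and no-GST-core106 wells | incubation = compound-protein-antibody incubation 4 h at 22.5 °C | probe or stimulus = Eu donor and XL665 acceptor anti-tag antibodies | read-out = % inhibition based on acceptor/donor emission ratio | signal = TR-FRET 671 and 617 nm emission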
# Numbers stand for hits; . = inactive; ? = inconclusive; / = no result given. Hits are enriched below; roughly 6.8% of the tested compounds scored in any of these assays.
SMILES,HSF1 inh,AI-2 QS modul,PHOSPHO1 inh,HSF-1 act,ALR inh,HCV core dimer
CN(C)c1ccc(NC(=O)Nc2ccc3snnc3c2)cc1,.,.,.,.,95,.
COc1cccc(NC(=O)CN(C2=NC3CS(=O)(=O)CC3S2)c2cccc(C)c2)c1 (configuration not stated),.,.,.,.,98,.
Cc1ccnc(NC(c2ccccn2)c2c(C)[nH]c3ccccc23)c1 (configuration not stated),.,.,.,.,98,.
CCOC(=O)c1[nH]c2ccccc2c1NC(=O)CC,.,.,.,.,/,.
O=C(NC(=S)Nc1cccnc1)c1ccccc1,.,/,.,.,.,.
CS(=O)(=O)N1CCN=C1SCc1cccc(F)c1,.,.,.,.,81,.
Cc1ccc(Nc2nnc(SCC(=O)NC(Cc3c[nH]c4ccccc34)C(=O)O)s2)cc1 (configuration not stated),.,.,.,.,94,.
CCOc1ccccc1C(=O)Nc1ccc(NC(=O)c2ccccc2)cc1,-79,.,.,.,.,.
Cn1c(-c2ccccc2)cc(=O)c2ccccc21,.,.,.,.,.,.
Cc1cc(-c2c(C)[nH]n(-c3ccccc3)c2=O)n[nH]1,.,.,.,.,81,.
Cc1c(N=Cc2c(O)n(C)c(=O)c3ccccc23)c(=O)n(-c2ccccc2)n1C,.,/,.,.,.,.
CC(=O)Nc1ccc(N(C(=O)c2ccco2)C(C(=O)NC2CCCC2)c2ccncc2)cc1 (configuration not stated),.,.,.,.,/,.
O=C(/C=C\c1ccco1)Nc1ccc(N2CCN(C(=O)c3ccccc3)CC2)cc1,.,.,.,66,.,.
CCN(CCCNc1ncnc2nc[nH]c12)c1cccc(C)c1,.,.,.,.,99.1,.
CCc1ccc(N(CC(=O)NC2CCCCC2)C(=O)CCC(=O)Nc2ccccn2)cc1,.,.,.,.,.,.
CCOc1ccccc1NC(=O)COC(=O)CC(NC(N)=O)c1ccc(Cl)cc1 (configuration not stated),.,.,.,.,.,.
Cc1ccn2c(NC3CCCC3)c(-c3ccsc3)nc2c1,.,.,.,.,89,.
CCn1c(C)nc2cc(C(=O)NNC(=S)Nc3ccc(F)cc3)ccc21,.,.,.,.,.,.
CCOC(=O)c1sc2c(c1C)c(=O)n(CCO)c(=O)n2Cc1ccccc1,.,.,.,.,/,.
COc1ccc(C(=O)Cc2cc(OC)c(OC)cc2C(=O)c2ccccc2F)cc1OC,.,.,.,.,.,.
CCOC1=C/C(=C/c2c(N)n3nc(-c4ccccc4)sc3nc2=O)C=CC1=O,.,.,.,.,/,/
COc1cccc(C(=O)Nc2cccc(SC)c2)c1,.,.,.,61.6,/,.
COc1cc(/C=c2\sc3nc(=O)c(-c4ccccc4)nn3c2=O)ccc1OCCC(C)C,/,/,.,/,.,.
COc1cc2c(cc1OC)CN(CC(=O)NC(=O)NC1CCCCC1)CC2,.,.,.,.,/,.
CC(C)c1ccc(CNc2ccc3c(c2)ncn3C)cc1,.,-79,.,.,78,.
SMILES,HSF1 inh,AI-2 QS modul,PHOSPHO1 inh,HSF-1 act,ALR inh,HCV core dimer
Cc1oc(-c2cccs2)nc1CS(=O)CC(=O)NCCCOC(C)C (configuration not stated),.,.,.,.,99,.
C=CCO/N=C(/C)c1ccc(Oc2cnccn2)cc1,.,.,.,.,.,.
O=C(Nc1cc(C(F)(F)F)ccc1-n1cnc2ccccc21)c1ccccc1,.,.,.,.,.,.
COC(=O)c1ccccc1NC(=S)NC(=O)c1ccc2c(c1)OCO2,.,.,.,.,98,/
CCCS(=O)(=O)c1nc(S(=O)(=O)c2ccc(C)cc2)c(N2CCc3ccccc3C2)s1,.,.,.,54,.,.
C=C(C)CN(CC)C(=O)CN1C(=O)NC2(CCCc3ccccc32)C1=O (configuration not stated),.,.,.,.,.,.
COC1=C/C(=C/c2c(N)n3nc(-c4ccc(C)cc4)sc3nc2=O)C=CC1=O,/,/,.,/,/,/
COc1cc(NC(=O)[C@@H](NC(=O)c2ccco2)C(C)C)c(OC)cc1NC(=O)c1ccccc1,.,.,.,.,.,.
COc1ccc(/C=N/NC(=S)NC2CCS(=O)(=O)C2)cc1 (configuration not stated),.,.,.,.,/,.
COc1cc(C2CC(c3ccccc3)=NN2c2ccccc2)ccc1OCC(=O)O (configuration not stated),.,.,.,.,98.8,.
COc1cc(F)c(C2=CC(=O)C[C@H](c3ccc(Cl)cc3)C2)cc1F,/,/,/,/,.,/
NS(=O)(=O)c1ccc(Sc2ccc3c(c2)CCC3)nc1,.,.,.,.,.,.
CCOc1ccc(N2CSC3=C(C#N)C(c4ccco4)CC(=O)N3C2)cc1 (configuration not stated),.,.,94,.,.,78
Cc1onc(-c2ccccc2)c1C(=O)NNC(=S)NC(=O)/C=C/c1cccs1,.,.,.,.,.,.
COc1ccc(CNC(=O)CCC(=O)Nc2nnc(C(F)(F)F)s2)cc1,.,.,.,.,.,.
Cc1ccc(NC(=O)C2CCCN(S(=O)(=O)c3ccc(-n4cnnn4)cc3)C2)cc1 (configuration not stated),.,.,.,.,.,.
COC(=O)/C(=N/Nc1ccc(C)cc1)N1CCCc2ccccc21,.,.,.,.,98.7,.
CC1(c2ccccc2)NC(=O)N(N)C1=O (configuration not stated),.,.,.,.,.,.
CCOc1ccccc1N1CCN(C(=O)[C@@H]2CCCN2C2=NS(=O)(=O)c3ccccc32)CC1,/,/,/,/,97,/
Cc1ccc(-n2c(N)cc(=O)nc2SCC(=O)N2CCN(c3ccccc3)CC2)cc1,.,.,.,.,97,.
Nc1nc(-c2ccccc2Br)cs1,.,.,.,.,98.0,.
COc1ccc(-c2ccc(SCC(=O)c3cccs3)nn2)cc1,.,.,.,.,.,.
CS(=O)(=O)c1ccc2c(c1)sc1nc(=O)c(/C=C3/C=CC(=O)C(O)=C3)c(N)n12,.,.,.,.,90,.
CC(C(=O)NC1C=CS(=O)(=O)C1)N1C(=O)/C(=C\c2ccccc2)SC1=S (configuration not stated),.,.,.,.,99,.
COc1cc(O)c(C(=O)/C=C/c2ccccc2)c(OC)c1,.,.,.,107,.,.
CC1(C)Cc2c(c(N3CCOCC3)nc3sc(-c4ccc(C(=O)O)o4)c(N)c23)CO1,.,.,.,.,.,.
CC1=N/C(=C\c2ccc(OC(C)C)cc2)C(=O)N1c1ccc(C(=O)O)cc1,.,-82.5,.,.,.,.
C=CCn1c(-c2sccc2C)n[nH]c1=S,.,.,.,.,94.8,.
CC(=O)/C(=N/Nc1ccccc1)N1CCOCC1,.,.,.,.,99,.

# Assay outcomes deposited in PubChem BioAssay by several laboratories.
